Consider 13 compounds from PubChem BioAssay AID624179 (Johns Hopkins Ion Channel Center, 2012).

Molecules are shown by their SMILES.

This assay has as its system HEK293 M3R/RGS4, carbachol calcium flux, Fluo4. The experiment in a line: potency of compounds enhancing RGS4 activity – cell-based, HEK293 M3R/RGS4, calcium flux, SAR compounds, SAR follow-up (AID 624179). An outline of the steps:
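System: HEK293 M3R cells with induced RGS4 | Buffer or medium: HBSS-HEPES assay buffer, pH 7.4 | Signal: Fluo-4 calcium fluorescence | Reagent: Carbachol at EC20 as calcium-mobilizing stimulus | Incubation: 20 min compound pre-incubation at room temperature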
(In general: A change in cytosolic calcium serves as a functional read-out for many receptors and channels.)

As to `CC(C)Cn1c(-c2ccc(F)cc2)n[nH]c1=S`, the EC50 (as a rule, the concentration needed to bring the measured effect to its halfway point) is 3.16 µM. In the case of `O=C(CNC1CCCCCC1)Nc1ccc(S(=O)(=O)NC2CC2)cc1`, the EC50 is 5.86 µM. `Cc1ccc(NC(=O)c2cc(-c3cccs3)nc3ccccc23)nc1`: the EC50 is 3.48 µM. As for `CN(Cc1ccc(F)cc1)C(=O)C(c1ccccc1)c1ccccc1`, the concentration giving a half-maximal response (EC50) was 2.2 µM. For `O=C(Nc1ccccc1N1CCN(C(=O)c2ccccc2)CC1)c1ccc(Cl)o1`, the 50% effective concentration (EC50) was 4.63 µM. Turning to `O=C(CNc1ccccc1)c1ccc([N+](=O)[O-])cc1`, the 50% effective concentration (EC50) was 6.26 µM. For the compound `CCCCn1c(-c2csc(CCC)c2)n[nH]c1=S`, the EC50 was 2.24 µM. For the compound `COC(=O)C1CCCN(C(=O)c2cc(-c3ccc(C)cc3)nc3ccccc23)C1` (stereo not drawn), the half-maximal effective concentration (EC50) was 4.67 µM.

As for `CCn1cc(CN2CCC(n3nccc3NC(=O)c3ccc(OC)cc3)CC2)cn1`, the EC50 is 2.98 µM. Regarding `COC(=O)c1cccc(Nc2nc(-c3cccnc3)nc3ccccc23)c1`, the EC50 is 2.05 µM.

In the case of `Cc1ccc(S(=O)(=O)c2ccc(Oc3cccc(C)c3)cc2)cc1`, the EC50 is 2.76 µM. In the case of `S=c1[nH]nc(-c2ccc(Cl)cc2)n1CC1CCCO1` (stereo not drawn), the EC50 is 5.6 µM. On to `CCN1CCCC1CNCc1ccccc1OCc1ccc(F)cc1` (stereo not drawn), for which the EC50 was 7.17 µM.
